Test results taken from ChEMBL document CHEMBL4190247, “Monastrol, a 3,4-dihydropyrimidin-2(1H)-thione, as structural scaffold for the development of modulators for GHB high-affinity binding sites and α1β2δ GABAA receptors” (Eur J Med Chem, 2017).
Calls of active or inactive are those of the source. The calls are words filed in the database; no cut-off is given here.

Columns and labels:
Rattus norvegicus [1] = species: Rattus norvegicus; assay: Modulation of [3H]NCS-382 binding to alpha4betadelta GABAA receptor in rat cortical membranes assessed as [3H]NCS-382 binding at 100 uM after 1 hr by TopCount scintillation counting method relative to control; format: cell membranes
Method in brief: (§1)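 Rat cortical membrane homogenate (50-70 µg protein per well) incubated with 16 nM [³H]NCS-382 and increasing analogue concentrations, 1 hr at 0-4 °C. Bound ligand collected by rapid filtration on GF/C filters and counted by scintillation. Single-point screen at 100 µM; cooperativity factor (α) and modulator Kb obtained by curve fitting. Triplicates, at least three independent experiments.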

Rattus norvegicus [2] = species: Rattus norvegicus; assay: Modulation of [3H]NCS-382 binding to alpha4betadelta GABAA receptor in rat cortical membranes after 1 hr by TopCount scintillation counting method; format: cell membranes; method in brief: as §1
[3] = biological target: GABA-A receptor; alpha-1/beta-2/gamma-2 (Homo sapiens) (UniProt P14867+P47870+P18507); assay: Modulation of human alpha1beta2gamma2S GABAA receptor expressed in Xenopus laevis oocytes assessed as increase in GABA-induced current at 1 mM at -60 mV holding potential by two-electrode voltage clamp electrophysiology method; format: cell-based
Method in brief: (§2)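 cRNA for human α1β2 (1:1) or α1β2γ2S (5:1:5) subunits injected into X. laevis oocytes (0.9–1.8 ng) and stored at 18 °C in Barth's solution, pH 7.5. Two-electrode voltage clamp in perfused recording solution at pH 7.4. Test compound at 1 mM applied with 1 mM GABA. Currents normalized and given as fold potentiation.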

[4] = biological target: T1, Gamma-aminobutyric acid receptor subunit alpha-1/beta-2/delta (Homo sapiens) (UniProt P14867+P47870+O14764); assay: Agonist activity at human alpha1beta2delta GABAA receptor expressed in Xenopus laevis oocytes assessed as increase in current amplitude at 1 mM at -60 mV holding potential by two-electrode voltage clamp electrophysiology method; format: cell-based
Method in brief: (§3)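 X. laevis oocytes injected with 0.9–1.8 ng cRNA for human α1, β2 and δ subunits (5:1:5) and stored at 18 °C in Barth's solution, pH 7.5. Two-electrode voltage clamp with 3 M KCl electrodes (~2–4 MΩ), perfused with recording solution at pH 7.4. Compound co-applied with 1 mM GABA. Initial and rebound currents expressed as fold increase over the 1 mM GABA response, mean ± S.E.M.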

[5] = biological target: GABA-A receptor; GABA-A site (alpha1/beta2 interface) (Homo sapiens) (UniProt P14867+P47870); assay: Modulation of human alpha1beta2 GABAA receptor expressed in Xenopus laevis oocytes assessed as increase in GABA-induced current at 1 mM at -60 mV holding potential by two-electrode voltage clamp electrophysiology method; format: cell-based; method in brief: as §2
[6] = biological target: T1, Gamma-aminobutyric acid receptor subunit alpha-1/beta-2/delta (Homo sapiens); assay: (§4) Modulation of human alpha1beta2delta GABAA receptor expressed in Xenopus laevis oocytes assessed as increase in GABA-induced current at 1 mM at -60 mV holding potential by two-electrode voltage clamp electrophysiology method relative to control; format: cell-based; method in brief: as §3
[7] = biological target: T1, Gamma-aminobutyric acid receptor subunit alpha-1/beta-2/delta (Homo sapiens); assay: as §4, with “by measuring rebound current” for “at 1 mM”, “potential measured after termination of compound application” for “potential”; format: cell-based; method in brief: as §3
[8] = biological target: T1, Gamma-aminobutyric acid receptor subunit alpha-1/beta-2/delta (Homo sapiens); assay: as §4, with “current by measuring rebound current” for “current”, “potential measured after termination of compound application” for “potential”; format: cell-based; method in brief: as §3

Compound | %max (Rattus norvegicus [1]) | Kb (Rattus norvegicus [2]) | further results
CCOC(=O)C1=C(C)NC(=S)NC1c1ccc(C)cc1 (stereo not given) | inactive | inactive | –
CCOC(=O)C1=C(C)NC(=S)NC1c1ccc(O)cc1 (stereo not given) | inactive | inactive | –
CCOC(=O)C1=C(C)NC(=S)NC1c1cccc(Cl)c1 (stereo not given) | inactive | inactive | –
CC(=O)C1=C(C)NC(=S)NC1c1cccc(O)c1 (stereo not given) | 130% | – | –
CCOC(=O)C1=C(C)NC(=S)NC1c1cccnc1 (stereo not given) | inactive | inactive | –
CCC(=O)C1=C(CC)NC(=S)NC1c1cccc(O)c1 (stereo not given) | 130% | – | –
CCOC(=O)C1=C(C)NC(=S)NC1c1cccc(C)c1 (stereo not given) | inactive | inactive | –
COC(=O)C1=C(C)NC(=O)NC1c1ccccc1 (stereo not given) | – | inactive | Activity [3]: inactive; Activity [4]: inactive; Activity [5]: inactive; fold change (FC) [6]: 5.9
CCOC(=O)C1=C(C)N=C(S)NC1c1cccc([N+](=O)[O-])c1 (stereo not given) | inactive | inactive | –
CCOC(=O)C1=C(C)NC(=S)NC1c1ccnn1C (stereo not given) | inactive | inactive | –
CCOC(=O)C1=C(C)NC(=S)NC1c1cccc(OC)c1 (stereo not given) | inactive | inactive | –
CCOC(=O)C1=C(C)NC(=S)NC1c1ccc(O)c(O)c1 (stereo not given) | 246% | – | Activity [8]: Active; pKb (Rattus norvegicus [2]): 3.68; Activity [3]: inactive; Activity [4]: inactive; Activity [5]: inactive; fold change (FC) [6]: 2.7
COC(=O)C1=C(C)NC(=S)NC1c1cccc(O)c1 (stereo not given) | 194% | – | Activity [8]: Active; pKb (Rattus norvegicus [2]): 3.46; Activity [3]: inactive; Activity [4]: inactive; Activity [5]: inactive; fold change (FC) [6]: 1.3
CCOC(=O)C1=C(C)NC(=S)NC1c1cc(O)cc(O)c1 (stereo not given) | 247% | – | pKb (Rattus norvegicus [2]): 3.83
CCOC(=O)C1=C(C)N=C(S)NC1C (stereo not given) | inactive | inactive | –
CCN(CC)C(=O)C1=C(C)NC(=S)NC1c1cccc(O)c1 (stereo not given) | inactive | inactive | –
CC1=C(C(=O)O)C(c2cccc(O)c2)NC(=S)N1 (stereo not given) | inactive | inactive | –

More lines, main results first:

%max (Rattus norvegicus [1]) | Kb (Rattus norvegicus [2]) | Compound | further results
130% | – | CCOC(=O)C1=C(C(C)(C)C)NC(=S)NC1c1cccc(O)c1 (stereo not given) | –
208% | – | CCOC(=O)C1=C(C)NC(=S)N[C@H]1c1cccc(O)c1 | pKb (Rattus norvegicus [2]): 3.95
inactive | inactive | COC(=O)C1=C(C)N(C)C(=S)NC1c1cccc(O)c1 (stereo not given) | –
inactive | inactive | CCCCN1C(=S)NC(c2cccc(O)c2)C(C(=O)OCC)=C1C (stereo not given) | –
inactive | inactive | CCOC(=O)C1=C(C)N(c2ccccc2)C(=S)NC1c1cccc(O)c1 (stereo not given) | –
inactive | inactive | CCOC(=O)C1=C(C)NC(=S)NC1c1cn(-c2ccccc2)nn1 (stereo not given) | –
inactive | inactive | CCOC(=O)C1=C(c2ccccc2)NC(=S)NC1c1cccc(O)c1 (stereo not given) | –
inactive | inactive | CCOC(=O)C1=C(C)N(Cc2ccccc2)C(=S)NC1c1cccc(O)c1 (stereo not given) | –
inactive | inactive | CCOC(=O)C1=C(C)NC(=O)NC1c1cccc(O)c1 (stereo not given) | Activity [3]: inactive; Activity [4]: inactive; Activity [5]: inactive; fold change (FC) [6]: 6.2
185% | – | CCOC(=O)C1=C(C)NC(=S)NC1c1cccc(O)c1 (stereo not given) | Activity [7]: Dose-dependent effect; pKb (Rattus norvegicus [2]): 3.96; Activity [3]: inactive; Activity [4]: inactive; Activity [5]: inactive; fold change (FC) [6]: 2.9
130% | – | CCOC(=O)C1=C(C)N(CC)C(=S)NC1c1cccc(O)c1 (stereo not given) | –
inactive | inactive | CC1=C(C(=O)OCc2ccccc2)C(c2cccc(O)c2)NC(=S)N1 (stereo not given) | –
inactive | inactive | CCOC(=O)C1=C(C)NC(=S)NC1c1cccc(F)c1 (stereo not given) | –
inactive | inactive | CCOC(=O)C1=C(C)NC(=O)NC1c1ccccc1 (stereo not given) | –
130% | – | CCOC(=O)C1=C(C(C)C)NC(=S)NC1c1cccc(O)c1 (stereo not given) | –
inactive | inactive | CCOC(=O)C1=C(C)N(C)C(=S)N(C)C1c1cccc(O)c1 (stereo not given) | –
inactive | inactive | CCOC(=O)C1=C(C)NC(=S)NC1c1ccccc1 (stereo not given) | –
inactive | inactive | CCOC(=O)C1=C2CCCN2C(=S)NC1c1cccc(O)c1 (stereo not given) | –
177% | 87 µM | CCOC(=O)C1=C(C)N(C)C(=S)NC1c1cccc(O)c1 (stereo not given) | Activity [8]: Active; pKb (Rattus norvegicus [2]): 4.06; Activity [3]: inactive; Activity [4]: inactive; Activity [5]: inactive; fold change (FC) [6]: 3.1
171% | – | CCOC(=O)C1=C(C)NC(=S)N[C@@H]1c1cccc(O)c1 | pKb (Rattus norvegicus [2]): 3.48
198% | – | CCCC1=C(C(=O)OCC)C(c2cccc(O)c2)NC(=S)N1 (stereo not given) | –
245% | – | CCOC(=O)C1=C(CC)NC(=S)NC1c1cccc(O)c1 (stereo not given) | Activity [8]: Active; pKb (Rattus norvegicus [2]): 3.98; Activity [3]: inactive; Activity [4]: inactive; Activity [5]: inactive; fold change (FC) [6]: 1.4
